Source: ChEMBL document CHEMBL3352243, “Ligand-based virtual screening identifies a family of selective cannabinoid receptor 2 agonists” (Bioorg Med Chem, 2015)
In brackets after ≈: the same amount, converted by molar mass. Each block holds one molecule with its values, some of them ahead of it.

Columns and labels:
[1] = target: T1, Cannabinoid receptor 2 (Homo sapiens, UniProt P34972); experiment: Agonist activity at human CB2R expressed in CHO cells assessed as reduction in forskolin-induced cAMP accumulation by beta-galactosidase based complementation immunoassay; format: functional, cell-based
Method in brief: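 hCB2R CHO-K1 cells plated overnight at 37 °C, 5% CO2; anti-cAMP antibody added, then compound (final 0.2% DMSO) with 20 μM forskolin for 30 min at 37 °C. Lysis/substrate 1 h, then EA detection reagent 3 h at room temperature; luminescence read and normalised to forskolin+solvent wells (100%). EC50 by 4-parameter nonlinear fit of pooled 3–4 independent experiments.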
Target sequence in this assay (P34972 whole entry): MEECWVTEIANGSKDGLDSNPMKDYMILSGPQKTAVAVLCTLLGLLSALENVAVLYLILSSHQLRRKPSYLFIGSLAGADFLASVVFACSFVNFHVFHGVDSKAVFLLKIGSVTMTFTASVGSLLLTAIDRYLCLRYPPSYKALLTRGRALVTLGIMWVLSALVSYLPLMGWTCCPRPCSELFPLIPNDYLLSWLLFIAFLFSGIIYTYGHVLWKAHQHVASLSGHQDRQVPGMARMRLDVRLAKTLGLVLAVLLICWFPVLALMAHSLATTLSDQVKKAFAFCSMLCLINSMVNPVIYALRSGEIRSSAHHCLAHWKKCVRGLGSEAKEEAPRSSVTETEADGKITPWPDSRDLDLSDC

[2] = Aqueous kinetic solubility of the compound at pH 7 at 37 degC by turbidimetric assay; format: physicochemical; conditions: read-out: Kinetic_solubility
Method in brief: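 Turbidimetric method: DMSO dilutions added to phosphate-buffered saline pH 7.4 at final 1, 3, 10, 30, 100 μM (1% DMSO), 7 replicates per concentration. Incubated 2 h at 37 °C, then absorbance read at 620 nm. Value is the mid-point of the precipitation range between upper and lower solubility limits.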

[3] = target: T1, Cannabinoid receptor 2; experiment: Displacement of [3H]WIN-55212-2 from human CB2R expressed in CHO cells; format: cell-based
Method in brief: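 Membranes from CHO cells expressing hCB2R incubated with test compound and tritiated WIN-55212 (0.8 nM), 2 h, 37 °C. Non-specific binding defined with 5 μM WIN-55212. Scintillation counting of bound ligand; Ki via Cheng–Prusoff with radioligand Kd; duplicate.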
Target sequence in this assay (P34972 whole entry): as above

[4] = target: T2, Cannabinoid receptor 1 (Homo sapiens, UniProt P21554); experiment: Displacement of [3H]CP55940 from human CB1R expressed in CHO cells; format: cell-based
Method in brief: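 Membranes from CHO cells expressing hCB1R incubated with test compound and [3H]CP 55,940 (0.5 nM) for 2 h at 37 °C. Non-specific binding defined with 10 μM WIN-55212. Bound radioligand measured by scintillation counting. Ki from Cheng–Prusoff using radioligand Kd; run in duplicate.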

[5] = tested on: Liver; experiment: Half life in mouse liver microsomes in presence of NADPH by LC-MS/MS method; format: ADME
Method in brief: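 Mouse liver microsomes incubated with compound at 37 °C with NADPH. Reactions stopped with methanol containing internal standard, centrifuged, supernatant analysed by LC–MS/MS.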

[6] = target: T1, Cannabinoid receptor 2; experiment: Agonist activity at human CB2R expressed in CHO cells assessed as reduction in forskolin-induced cAMP accumulation at 1 uM by beta-galactosidase based complementation immunoassay; design: reference not given here
Target sequence in this assay (P34972 whole entry, looked up): as the sequence (P34972 whole entry) above

[7] = target: T1, Cannabinoid receptor 2; experiment: Agonist activity at human CB2R expressed in CHO cells assessed as reduction in forskolin-induced cAMP accumulation at 3 uM by beta-galactosidase based complementation immunoassay; format: functional, cell-based; design: reference not given here
Method in brief: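 CHO-K1 cells expressing hCB2R, 15,000 per well, incubated overnight at 37 °C, 5% CO2, then anti-cAMP antibody added. Test agent at single concentration with 20 μM forskolin (0.2% DMSO final), 30 min at 37 °C. Lysis/substrate 1 h, then EA reagent 3 h, both at rt in the dark; luminescence read and expressed as % of forskolin+solvent control wells.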
Target sequence in this assay (P34972 whole entry): as above

[8] = target: T2, Cannabinoid receptor 1; experiment: Agonist activity at human CB1R expressed in CHO cells assessed as reduction in forskolin-induced cAMP accumulation by beta-galactosidase based complementation immunoassay; format: functional, cell-based
Method in brief: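 CHO-K1 cells expressing hCB1R, 15,000 per well, incubated overnight at 37 °C, 5% CO2, then given anti-cAMP antibody. Compounds were added with 20 μM forskolin (final DMSO 0.2%) for 30 min at 37 °C. Lysis/substrate step 1 h and EA detection 3 h, both at rt in the dark, then luminescence read.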

T2 sequence (P21554 whole entry): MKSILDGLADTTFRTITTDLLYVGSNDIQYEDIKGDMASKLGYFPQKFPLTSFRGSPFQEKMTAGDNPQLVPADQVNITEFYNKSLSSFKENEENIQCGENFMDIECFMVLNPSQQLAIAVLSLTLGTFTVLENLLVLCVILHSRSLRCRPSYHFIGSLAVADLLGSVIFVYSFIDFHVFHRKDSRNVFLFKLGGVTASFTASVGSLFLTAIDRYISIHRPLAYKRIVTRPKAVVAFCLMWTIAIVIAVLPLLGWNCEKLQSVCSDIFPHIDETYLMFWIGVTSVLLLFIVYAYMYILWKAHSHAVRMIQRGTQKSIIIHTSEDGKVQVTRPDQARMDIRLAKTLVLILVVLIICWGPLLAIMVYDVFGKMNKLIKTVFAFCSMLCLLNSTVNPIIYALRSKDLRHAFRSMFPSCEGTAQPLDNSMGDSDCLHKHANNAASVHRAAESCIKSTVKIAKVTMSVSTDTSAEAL

EC50 [1]: > 3000 nM
SMILES: CSc1nnc2c(n1)[nH]c1ccccc12

SMILES: N#Cc1ccccc1CSc1nnc2c3ccccc3n(C(=O)c3ccccc3)c2n1
solubility kinetic [2]: 2 µM (≈ 0.843 µg/mL) | Ki [3]: 300 nM | EC50 [1]: 113 nM | Ki [4]: > 10000 nM

EC50 [1]: > 3000 nM
SMILES: CN(C)c1ccc(C(=O)n2c3ccccc3c3nnc(SCc4ccccc4C#N)nc32)cc1

SMILES: N#Cc1ccccc1CSc1nnc2c3ccccc3n(C(=O)C3CCCCC3)c2n1
Ki [3]: 30 nM | EC50 [1]: 32 nM | Ki [4]: > 60000 nM

SMILES: N#Cc1ccccc1CSc1nnc2c3ccccc3n(CC3CC3)c2n1
t1/2 [5]: < 5 min | EC50 [1]: 144 nM

Activity [6]: 76.3% | Activity [7]: 36.7%
SMILES: C=CCn1c(SCCCC)nc2sc3c(c2c1=O)CC(C)(C)OC3

EC50 [1]: > 3000 nM
SMILES: Cn1c2ccccc2c2nnc(SCc3ccccc3C#N)nc21

EC50 [1]: > 3000 nM
SMILES: Clc1ccc(CSc2nnc3c(n2)[nH]c2ccccc23)cc1

SMILES: N#Cc1ccccc1CSc1nnc2c3ccccc3n(C(=O)C3CCCC3)c2n1
Ki [3]: 320 nM | EC50 [1]: 49 nM | Ki [4]: > 60000 nM

SMILES: CCCCSc1nnc2c(n1)[nH]c1ccccc12
Activity [6]: 52.1% | solubility kinetic [2]: 2 µM (≈ 0.517 µg/mL) | EC50 [1]: 296 nM | Activity [7]: 57.2%

Activity [6]: 63.2% | Activity [7]: 39.9%
SMILES: CCCCCCSC1=C(C#N)C(c2cccc([N+](=O)[O-])c2)NC(=O)N1 (stereo not given)

SMILES: N#Cc1ccccc1CSc1nnc2c3ccccc3n(C(=O)c3ccno3)c2n1
solubility kinetic [2]: 6.5 µM (≈ 2.68 µg/mL) | Ki [3]: 450 nM | EC50 [1]: 19 nM | Ki [4]: > 60000 nM

SMILES: N#Cc1ccccc1CSc1nnc2c3ccccc3n(Cc3ccccc3[N+](=O)[O-])c2n1
Ki [3]: 290 nM | EC50 [1]: 53 nM | Ki [4]: > 60000 nM | EC50 [8]: > 30000 nM

EC50 [1]: > 3000 nM
SMILES: N#Cc1ccccc1CSc1nnc2c(n1)[nH]c1ccc(Br)cc12

EC50 [1]: > 3000 nM
SMILES: Fc1cccc(F)c1CSc1nnc2c(n1)[nH]c1ccccc12

Activity [6]: 86.2% | Activity [7]: 73.1%
SMILES: CCCCCSc1nnc2c(n1)[nH]c1ccccc12

SMILES: CCn1c2ccccc2c2nnc(SCc3ccccc3C#N)nc21
EC50 [1]: 674 nM

Activity [6]: 129% | Activity [7]: 110%
SMILES: CCCCCSc1nnc2c3ccccc3n(C)c2n1

Activity [6]: 47.8% | Activity [7]: 44.3%
SMILES: CCCCSc1nnc2c(n1)OC(CC)Nc1ccccc1-2 (stereo not given)

EC50 [1]: > 3000 nM
SMILES: CC(=O)n1c2ccccc2c2nnc(SCc3ccccc3C#N)nc21

SMILES: N#Cc1ccccc1CSc1nnc2c3ccccc3n(C(=O)c3ccco3)c2n1
Ki [3]: 490 nM | EC50 [1]: 46 nM | Ki [4]: > 10000 nM

EC50 [1]: > 3000 nM
SMILES: FC(F)(F)c1ccccc1CSc1nnc2c(n1)[nH]c1ccccc12

EC50 [1]: > 3000 nM
SMILES: Fc1ccccc1CSc1nnc2c(n1)[nH]c1ccccc12

SMILES: N#Cc1ccccc1CSc1nnc2c3ccccc3n(CC3CCCCC3)c2n1
t1/2 [5]: < 5 min | EC50 [1]: 270 nM

EC50 [1]: > 3000 nM
SMILES: N#Cc1ccccc1CSc1nnc2c3ccccc3n(S(=O)(=O)c3ccccc3[N+](=O)[O-])c2n1

Activity [6]: 105% | Activity [7]: 117%
SMILES: CCCCCCSC1=C(C#N)C(c2cccc(Cl)c2)NC(=O)N1 (stereo not given)

SMILES: N#Cc1ccccc1CSc1nnc2c(n1)[nH]c1cccc(-c3ccsc3)c12
EC50 [1]: 1760 nM

Activity [6]: 121% | Activity [7]: 114%
SMILES: CCCCCCSC1=C(C#N)C(c2ccc(F)cc2)NC(=O)N1 (stereo not given)

EC50 [1]: > 3000 nM
SMILES: FC(F)(F)Oc1ccccc1CSc1nnc2c(n1)[nH]c1ccccc12

EC50 [1]: > 3000 nM
SMILES: Clc1ccccc1CSc1nnc2c(n1)[nH]c1ccccc12

SMILES: N#Cc1ccccc1CSc1nnc2c3ccccc3n(C(=O)N3CCOCC3)c2n1
solubility kinetic [2]: 10.5 µM (≈ 4.52 µg/mL) | EC50 [1]: 92 nM

SMILES: COC(=O)CCC(=O)n1c2ccccc2c2nnc(SCc3ccccc3C#N)nc21
solubility kinetic [2]: 3.75 µM (≈ 1.62 µg/mL) | Ki [3]: 360 nM | EC50 [1]: 48 nM | Ki [4]: > 60000 nM

EC50 [1]: > 3000 nM
SMILES: Clc1cccc(CSc2nnc3c(n2)[nH]c2ccccc23)c1

SMILES: N#Cc1ccccc1CSc1nnc2c3ccccc3n(Cc3ccccc3)c2n1
Ki [3]: 11 nM | t1/2 [5]: < 5 min | EC50 [1]: 214 nM | Ki [4]: 61 nM | EC50 [8]: 1550 nM

EC50 [1]: > 3000 nM
SMILES: N#Cc1ccccc1CSc1nnc2c3ccccc3n(C(=O)c3ccc(F)cc3C(F)(F)F)c2n1
